Source: ChEMBL document CHEMBL1821692, “Synthesis and evaluation of diarylthiazole derivatives that inhibit activation of sterol regulatory element-binding proteins” (J Med Chem, 2011)
In brackets after ≈: the same amount, converted by molar mass. Activity calls are given as the source filed them. The calls are words filed in the database; no cut-off is given here.

Columns and labels:
Hepatocyte [1] = assay: Metabolic stability in mouse hepatocytes at 1 uM after 90 mins by LC-MS/MS analysis; assay type: ADME, cell-based; details: 1.5 h
Outline: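 Each compound at 1 μM incubated at 37 °C in Leibovitz L-15 medium with mouse hepatocytes (3×10^5 cells mL⁻¹), in duplicate with shaking. […] After centrifugation the supernatant went to LC-MS/MS. Controls were compound in medium alone, and 7-ethoxycoumarin/7-hydroxycoumarin for phase I/II activity.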

[2] = Aqueous solubility of the compound at pH 7 after 24 hrs by LC-MS/MS analysis; assay type: physicochemical; details: buffer, pH 7, 24 h
Outline: (§1)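 DMSO stock diluted to 250 μM in aqueous buffer at pH 3 or pH 7 and held 24 h. Solution filtered through a 0.22 μm membrane; compound in the filtrate quantified by LC-MS/MS.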

[3] = Apparent permeability assessed as membrane retention at 10 uM after 4 hrs by PAMPA; assay type: ADME
Outline: (§2)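 Passive diffusion across 15% soy lecithin in n-dodecane artificial membrane on a filter plate. […] Sandwich incubated 4 h at 37 °C. Acceptor, donor and initial donor solutions quantified by LC-MS/MS; Papp and % membrane retention calculated.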

[4] = Apparent permeability at 10 uM after 4 hrs by PAMPA; assay type: ADME; outline: as §2
[5] = Aqueous solubility of the compound at pH 3 after 24 hrs by LC-MS/MS analysis; assay type: physicochemical; details: buffer, pH 3, 24 h; outline: as §1
Hepatocyte [6] = assay: Half life in mouse hepatocytes at 1 uM after 90 mins by LC-MS/MS analysis; assay type: ADME, cell-based, Liver; details: 1.5 h
Outline: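 Compound at 1 μM incubated at 37 °C with shaking in Leibovitz L-15 medium with mouse hepatocytes (3×10^5 cells mL⁻¹), in duplicate. […] Medium-only incubations served as negative controls; 7-ethoxycoumarin and 7-hydroxycoumarin were positive controls for phase I/II activity.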

[7] = molecular target: T1, Sterol regulatory element-binding protein 2 (Homo sapiens) (UniProt Q12772); details: CHO-K1; 1 to 20 uM
T1 sequence (whole entry): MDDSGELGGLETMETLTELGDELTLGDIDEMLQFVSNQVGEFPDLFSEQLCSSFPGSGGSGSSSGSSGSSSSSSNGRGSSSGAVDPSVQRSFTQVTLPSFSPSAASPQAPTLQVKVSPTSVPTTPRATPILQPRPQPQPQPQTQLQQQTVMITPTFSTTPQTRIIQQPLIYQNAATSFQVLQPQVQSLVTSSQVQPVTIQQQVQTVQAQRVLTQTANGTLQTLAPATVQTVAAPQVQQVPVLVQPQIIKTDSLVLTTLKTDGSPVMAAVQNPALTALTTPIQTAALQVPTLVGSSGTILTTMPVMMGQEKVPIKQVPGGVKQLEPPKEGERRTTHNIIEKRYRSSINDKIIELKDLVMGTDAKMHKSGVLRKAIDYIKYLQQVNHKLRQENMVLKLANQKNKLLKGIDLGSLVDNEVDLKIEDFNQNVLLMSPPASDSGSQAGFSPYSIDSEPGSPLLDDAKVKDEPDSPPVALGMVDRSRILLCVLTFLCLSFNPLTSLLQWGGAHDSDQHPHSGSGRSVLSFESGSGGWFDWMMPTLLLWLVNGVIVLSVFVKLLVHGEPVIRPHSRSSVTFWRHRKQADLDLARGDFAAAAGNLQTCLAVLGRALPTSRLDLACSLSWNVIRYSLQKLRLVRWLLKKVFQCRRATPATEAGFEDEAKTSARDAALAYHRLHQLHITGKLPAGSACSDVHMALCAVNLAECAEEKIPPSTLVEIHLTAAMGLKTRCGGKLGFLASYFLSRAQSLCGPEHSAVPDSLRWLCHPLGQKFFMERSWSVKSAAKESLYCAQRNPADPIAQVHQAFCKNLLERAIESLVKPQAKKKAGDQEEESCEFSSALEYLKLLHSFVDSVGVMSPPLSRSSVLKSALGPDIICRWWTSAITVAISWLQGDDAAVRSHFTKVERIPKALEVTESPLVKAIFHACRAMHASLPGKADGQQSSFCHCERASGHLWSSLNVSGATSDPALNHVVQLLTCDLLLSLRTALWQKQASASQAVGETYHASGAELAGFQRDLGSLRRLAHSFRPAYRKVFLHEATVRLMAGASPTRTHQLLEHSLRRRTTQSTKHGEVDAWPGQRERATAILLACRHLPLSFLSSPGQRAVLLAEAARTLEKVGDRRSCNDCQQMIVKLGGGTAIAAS

For `CCCc1cc(-c2nc(-c3ccc(NC(C)C)cc3)cs2)ccn1`, the Stability (Hepatocyte [1]) was “Stable”, the solubility [2] was 3 µM (≈ 1.01 µg/mL) and the Activity [3] was 93.95%. The Papp [4] was 1.059 ×10⁻⁶ cm/s, the solubility [5] was greater than 225 µM and the t1/2 (Hepatocyte [6]) was 22.4 min.
In the case of `CCCc1cc(-c2nc(-c3ccc(NS(C)(=O)=O)cc3)cs2)ccn1`, the Stability (Hepatocyte [1]) is reported as “Stable”, the solubility [2] is reported as 33 µM (≈ 12.3 µg/mL) and the inhibition [7] is reported as “inactive”. For the same compound, the Activity [3] was 97.35%, the Papp [4] was 14.98 ×10⁻⁶ cm/s and the solubility [5] was greater than 225 µM. It also gave a t1/2 (Hepatocyte [6]) of 44.4 min.
For `CCCc1cc(-c2nc(-c3ccc(C)cc3)cs2)ccn1` [FATOSTATIN], the Stability (Hepatocyte [1]) was “Stable”, the solubility [2] was 2 µM (≈ 0.589 µg/mL) and the Activity [3] was 94%. The Papp [4] was 0.7555 ×10⁻⁶ cm/s, the solubility [5] was 80 µM (≈ 23.6 µg/mL) and the t1/2 (Hepatocyte [6]) was 10.1 min.
`CC(=O)CC(c1ccccc1)c1c(O)c2ccccc2oc1=O` (stereo not given) [WARFARIN] gave an Activity [3] of 0%.
